Data as given in publication PMC7523912 (ACS applied bio materials, 2019).
*: point of attachment. Palmitoyl = CCCCCCCCCCCCCCCC(=O)*

How the values were obtained:
[1] = no reference or method printed; cited from earlier work
[2] = tested on: PDGF-BB mediated proliferation of normal human lung fibroblasts (NHLF); experiment: Inhibition of PDGF-BB mediated proliferation assay; type: cell-based; details: PDGF-BB only samples, CyQuant
Method in brief: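 NHLF at passage 3–4 were grown in DMEM with 10% FBS and 1% penicillin/streptomycin. Cells were seeded at 10,000/well, recovered overnight, then starved 6 h in 0.5% FBS. PDGF-BB was given as 1:2 serial dilutions from 100 to 1.56 ng/mL, alone or with 500 nM free aptamer, 100 μM diluent PA, or apt-PAN (500 nM aptamer-PA, 100 μM total PA). CyQuant Direct was read at 24 and 48 h, normalised to growth-factor-only wells, with three independent experiments, mean ± SD.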

[3] = molecular target: platelet-derived growth factor-BB (UniProt P01127 82-190); experiment: BLI
platelet-derived growth factor-BB, sequence (P01127 82-190): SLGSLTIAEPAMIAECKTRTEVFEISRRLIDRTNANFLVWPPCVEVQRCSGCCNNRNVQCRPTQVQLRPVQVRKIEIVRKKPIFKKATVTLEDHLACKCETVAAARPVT

For “PDGF-BB: Platelet derived growth factor-BB”, the isoelectric point [1] is given as 9.8 and the “increase in total DNA, after 48 hours” value [2] is given as “more than two-fold”.

In the case of Palmitoyl-VVVAAAEEE-NH2 [diluent peptide amphiphile (palmitoyl-V3A3E3), as self-assembled nanofibers], the koff [3] is reported as 0.000498 s⁻¹ and the kon [3] is reported as 1080 M⁻¹ s⁻¹.
